Measured values from PMC3961596 (Advances in Therapy, 2014).

Tests used:
[1] = test system: urinary glucose excretion; details: healthy subjects; cited from earlier work
[2] = test system: plasma glucose; test: Plasma glucose concentrations in the SAD and MAD studies; assay type: in vivo, human; details: healthy subjects, vs placebo
[3] = animal study; cited from earlier work
[4] = test system: SGLT2; details: read-out: 50% inhibitory concentration (IC50) for SGLT2; cited from earlier work
[5] = test system: healthy male Japanese subjects; test: Assessment of safety in the SAD and MAD studies; assay type: in vivo, human
[6] = 7-day multiple ascending dose; assay type: in vivo, human; details: for mean daily urinary luseogliflozin excretion rate (% of daily dose): Days 1–7, range; for mean urinary luseogliflozin excretion rate: Days 1–11 (96 h after the last administration); for AUC / AUC(0-inf): po
Summary of the method: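 In healthy Japanese men, 5 or 10 mg/day or placebo was given orally for 7 days with 200 mL water just before breakfast, with a standardized ~630 kcal meal on Days 1 and 7. Heparin plasma was sampled to 12 h after the first dose, predose on Days 2–7, and to 96 h after the last dose. Plasma and urine were assayed by HPLC–MS/MS, and parameters derived noncompartmentally (AUCinf Day 1, AUC0–24 Day 7); accumulation was assessed by comparing these.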

[7] = Single ascending dose; assay type: in vivo, human; details: for Cmax / Tmax / k el / Vd/F / half-life: human, plasma, po; for k el: λz
Summary of the method: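 Healthy Japanese men received a single oral dose (1–25 mg) or placebo with 200 mL water under fasting conditions. The 5 mg group was redosed preprandially 8 days later, followed by a standardized ~630 kcal meal. Plasma and urine were collected to 48 h (96 h at 15 and 25 mg) and assayed by HPLC–MS/MS (urine LLOQ 0.5 ng/mL). Analysis was noncompartmental: AUClast by trapezoidal rule, AUCinf extrapolated. Dose proportionality used a power model; food effect used preprandial/fasting geometric mean ratios with 90% CI (mixed model).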

[8] = test system: SGLT1; details: cited from earlier work
[9] = test system: urinary glucose excretion; test: MAD study: urinary glucose excretion; assay type: in vivo, human; details: for mean daily UGE (range): administration days 1–7
Summary of the method: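 Subjects took 5 or 10 mg/day or placebo orally for 7 days before breakfast. Urine was pooled over 24 h predose, over 2-h intervals to 16 h and 16–24 h on Days 1 and 7, and every 24 h on other days through Day 14. Glucose was measured on an automated analyzer; daily and 24-h cumulative UGE (g) were derived. Groups were compared with placebo by ANCOVA, with baseline glucose as covariate.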

[10] = test system: urinary glucose excretion; test: SAD study: urinary glucose excretion; assay type: in vivo, human
Summary of the method: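 After a single oral fasting dose (1–25 mg) or placebo, urine was pooled over 24 h predose and over intervals from 0–2 to 24–48 h post-dose, extended to 96 h for 15 and 25 mg. Aliquots were kept at 4 °C, and glucose was measured on an automated analyzer. UGE (g) was computed per collection period and as 24-h cumulative.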

[11] = both studies (SAD 1–25 mg, MAD 5 or 10 mg/day 7 days)
[12] = SAD, 5 mg, N = 8, estimated value (90% CI)

OC[C@H]1O[C@@H](c2ccc(F)c(Cc3cc4ccccc4s3)c2)[C@H](O)[C@@H](O)[C@@H]1O [ipragliflozin]
maximum amount of daily UGE after multiple dose [1]: 50 to 55 g/day
maximum amount of daily UGE after single dose [1]: approximately 70 g/day

OC[C@H]1O[C@@H](c2ccc(Cl)c(Cc3ccc(O[C@H]4CCOC4)cc3)c2)[C@H](O)[C@@H](O)[C@@H]1O [empagliflozin]
maximum amount of daily UGE after multiple dose [1]: 50 to 55 g/day
maximum amount of daily UGE after single dose [1]: approximately 70 g/day

CCOc1ccc(Cc2cc([C@@H]3O[C@H](CO)[C@@H](O)[C@H](O)[C@H]3O)ccc2Cl)cc1 [dapagliflozin]
maximum amount of daily UGE after multiple dose [1]: 50 to 55 g/day
maximum amount of daily UGE after single dose [1]: approximately 70 g/day

Cc1ccc([C@@H]2O[C@H](CO)[C@@H](O)[C@H](O)[C@H]2O)cc1Cc1ccc(-c2ccc(F)cc2)s1 [canagliflozin]
maximum amount of daily UGE after multiple dose [1]: 50 to 55 g/day
maximum amount of daily UGE after single dose [1]: approximately 70 g/day

CCOc1ccc(Cc2cc([C@@H]3S[C@H](CO)[C@@H](O)[C@H](O)[C@H]3O)c(OC)cc2C)cc1 [luseogliflozin, (1S)-1,5-anhydro-1-[5-(4-ethoxybenzyl)-2-methoxy-4-methylphenyl]-1-thio-D-glucitol]
effect on fasting plasma glucose levels [2]: did not produce clinically significant decreases in fasting plasma glucose levels
concentration in the kidney vs plasma [3]: higher concentration in the kidney than in the plasma
IC50 [4]: 2.26 nM
changes in renal function test values, blood and urine electrolytes, body weight, vital signs, electrocardiography ([5]; MAD): no clinically significant changes
severity of AEs ([5]; MAD): mild and reversible
AE diarrhoea ([5]; MAD, 10 mg): 1 subject
AE occult blood positive ([5]; MAD, 10 mg): 1 subject
subjects with AEs ([5]; MAD, 16 subjects received luseogliflozin): 2 subjects
Escherichia coli and Klebsiella oxytoca in urine ([5]; MAD, after drug administration): less than 10^3 colony forming units/mL
changes in renal function test values, blood and urine electrolytes ([5]; SAD): no clinically significant changes
severity of AEs ([5]; SAD): mild, reversible, and did not appear to be dose-related
AE occult blood positive ([5]; SAD, 3 mg): 2 subjects
AE beta 2 microglobulin urine increased ([5]; SAD, 9 mg): 1 subject
AE diarrhoea ([5]; SAD, 25 mg): 1 subject
AE urethritis ([5]; SAD, 25 mg): 1 subject
subjects with AEs ([5]; SAD, 43 subjects received luseogliflozin): 7 subjects
hypoglycemia [5, 11]: no cases of hypoglycemia
serious AEs or AEs leading to discontinuation [5, 11]: no serious AEs or AEs leading to discontinuation were observed
mean daily urinary luseogliflozin excretion rate (% of daily dose) ([6]; MAD, 5 mg): 3.74–4.69%
mean urinary luseogliflozin excretion rate ([6]; MAD, 5 mg): 4.58%
CL/F ([6]; MAD, 5 mg/day oral before breakfast, Day 1, N = 8, mean ± SD): 2.72 ± 0.648 L/h
CL/F ([6]; MAD, 5 mg/day oral before breakfast, Day 7, N = 8, mean ± SD): 2.61 ± 0.537 L/h
mean daily urinary luseogliflozin excretion rate (% of daily dose) ([6]; MAD, 10 mg): 3.58–4.23%
mean urinary luseogliflozin excretion rate ([6]; MAD, 10 mg): 4.12%
CL/F ([6]; MAD, 10 mg/day oral before breakfast, Day 1, N = 8, mean ± SD): 3.05 ± 0.628 L/h
CL/F ([6]; MAD, 10 mg/day oral before breakfast, Day 7, N = 8, mean ± SD): 3.00 ± 0.612 L/h
accumulation potential ([6]; MAD, 7 days, AUCinf Day 1 vs AUCτ Day 7): No accumulation potential
trough concentrations, steady state ([6]; MAD, value just before each administration): reached a steady state by Day 7
AUC ([6]; human, plasma, 5 mg/day): 1980 ng·h/mL
AUC(0-inf) ([6]; human, plasma, 5 mg/day): 1930 ng·h/mL
AUC ([6]; human, plasma, 10 mg/day): 3470 ng·h/mL
AUC(0-inf) ([6]; human, plasma, 10 mg/day): 3430 ng·h/mL
half-life ([6]; male, human, plasma, oral, mean T 1/2 after 7-day repeat administration (range), MAD, 5 and 10 mg/day, Day 7): 9.14 to 10.7 h
effect of food on pharmacokinetics ([7]; SAD, 5 mg preprandial vs fasting): food had little effect on luseogliflozin pharmacokinetics
AUCinf ratio preprandial/fasting [7, 12]: 105 (101–110) %
AUClast ratio preprandial/fasting [7, 12]: 105 (101–109) %
C max ratio preprandial/fasting [7, 12]: 107 (89.9–127) %
mean plasma concentration as % of C max ([7]; SAD, by 48 h after administration): 2–3%
dose proportionality ([7]; SAD, dose range 1–25 mg): dose proportionality was observed
mean urinary luseogliflozin excretion rate (% of each dose) ([7]; SAD, single administration, fasting, range over doses): 3.36–4.40%
CL/F ([7]; SAD, single oral 1 mg, fasting, N = 3, mean ± SD): 3.02 ± 0.489 L/h
CL/F ([7]; SAD, single oral 3 mg, fasting, N = 8, mean ± SD): 3.16 ± 0.744 L/h
CL/F ([7]; SAD, single oral 5 mg, fasting, N = 8, mean ± SD): 2.80 ± 0.465 L/h
CL/F ([7]; SAD, single oral 5 mg, preprandial, N = 8, mean ± SD): 2.64 ± 0.362 L/h
CL/F ([7]; SAD, single oral 9 mg, fasting, N = 8, mean ± SD): 2.98 ± 0.326 L/h
CL/F ([7]; SAD, single oral 15 mg, fasting, N = 8, mean ± SD): 2.99 ± 0.483 L/h
CL/F ([7]; SAD, single oral 25 mg, fasting, N = 8, mean ± SD): 2.99 ± 0.436 L/h
Cmax ([7]; 1 mg): 38.2 ± 4.86 ng/mL
Tmax ([7]; 1 mg): 0.667 ± 0.289 h
k el ([7]; 1 mg, SAD, single oral 1 mg, fasting, N = 3, mean ± SD): 1.85e-05 s⁻¹
Cmax ([7]; 3 mg): 116 ± 24.6 ng/mL
Tmax ([7]; 3 mg): 0.75 ± 0.267 h
k el ([7]; 3 mg, SAD, single oral 3 mg, fasting, N = 8, mean ± SD): 2.11e-05 s⁻¹
Cmax ([7]; 5 mg): 187 ± 27.3 ng/mL
Tmax ([7]; 5 mg): 1.06 ± 0.496 h
Vd/F ([7]; 5 mg): 38.9 ± 4.97 L
half-life ([7]; 5 mg): 10.3 ± 1.02 h
k el ([7]; 5 mg, SAD, single oral 5 mg, fasting, N = 8, mean ± SD): 2.01e-05 s⁻¹
Cmax ([7]; 9 mg): 312 ± 45.2 ng/mL
Tmax ([7]; 9 mg): 1.25 ± 0.598 h
k el ([7]; 9 mg, SAD, single oral 9 mg, fasting, N = 8, mean ± SD): 1.96e-05 s⁻¹
Vd/F ([7]; 15 mg): 60.5 ± 31 L
half-life ([7]; 15 mg): 13.8 ± 5.76 h
k el ([7]; 15 mg, SAD, single oral 15 mg, fasting, N = 8, mean ± SD): 1.57e-05 s⁻¹
Vd/F ([7]; 25 mg): 54.7 ± 13.7 L
k el ([7]; 25 mg, SAD, single oral 25 mg, fasting, N = 8, mean ± SD): 1.56e-05 s⁻¹
Tmax ([7]; male): 0.667 to 2.25 h
half-life ([7]; male): 9.23 to 13.8 h
Vd/F ([7]; male, 1 mg): 45.3 ± 6.88 L
half-life ([7]; male, 1 mg): 10.4 ± 0.552 h
Vd/F ([7]; male, 3 mg): 41.4 ± 7.17 L
half-life ([7]; male, 3 mg): 9.23 ± 0.95 h
Cmax ([7]; male, 5 mg): 205 ± 53.5 ng/mL
Tmax ([7]; male, 5 mg): 0.75 ± 0.535 h
Vd/F ([7]; male, 5 mg): 38.7 ± 4.11 L
half-life ([7]; male, 5 mg): 9.72 ± 1.17 h
Vd/F ([7]; male, 9 mg): 42.4 ± 5.4 L
Cmax ([7]; male, 15 mg): 544 ± 143 ng/mL
Cmax ([7]; male, 25 mg): 721 ± 123 ng/mL
selectivity: SGLT2 IC50 lower than IC50 for SGLT1 [8]: 1,765 fold
mean daily UGE on Day 7 ([9]; 5 mg): 58.0 g
mean daily UGE (range) ([9]; 5 mg): 57.2 to 65.5 g
mean daily UGE on Day 7 ([9]; 10 mg): 62.7 g
mean daily UGE (range) ([9]; 10 mg): 62.7 to 76.9 g
mean daily UGE after the last administration ([9]; both 5 and 10 mg doses): about 60 g
increase in 24-h UGE between 1 and 5 mg [10]: 2.7 fold
increase in 24-h UGE from 5 to 25 mg [10]: 1.4 fold
maximum of mean UGE for 24 h [10]: approximately 70 g
mean UGE for 24 h after administration ([10]; 1 mg): 18.9 g
mean UGE from 24 to 48 h after administration ([10]; 1 mg): 2.53 g
mean UGE for 24 h after administration ([10]; 3 mg): 36.8 g
mean UGE from 24 to 48 h after administration ([10]; 3 mg): 12.5 g
mean UGE for 24 h after administration ([10]; 5 mg): 50.2 g
mean UGE from 24 to 48 h after administration ([10]; 5 mg): 21.3 g
mean UGE for 24 h after administration ([10]; 9 mg): 54.3 g
mean UGE from 24 to 48 h after administration ([10]; 9 mg): 37.5 g
mean UGE for 24 h after administration ([10]; 15 mg): 60.7 g
mean UGE from 24 to 48 h after administration ([10]; 15 mg): 48.4 g
mean UGE for 24 h after administration ([10]; 25 mg): 70.9 g
mean UGE from 24 to 48 h after administration ([10]; 25 mg): 62.7 g
